Measured values published in ChEMBL document CHEMBL3621045, “Structural Insights Lead to a Negamycin Analogue with Improved Antimicrobial Activity against Gram-Negative Pathogens” (ACS Med Chem Lett, 2015).
Converted amounts (≈) assume the structure as drawn.

What was measured:
Escherichia coli [1] = assay: Inhibition of transcription-translation process in Escherichia coli; assay type: functional; conditions: Escherichia coli
Acinetobacter baumannii = assay: Antibacterial activity against Acinetobacter baumannii ARC 3495; assay type: functional
Klebsiella pneumoniae = assay: Antibacterial activity against Klebsiella pneumoniae ATCC 700603; assay type: functional
Pseudomonas aeruginosa [2] = assay: Antibacterial activity against Pseudomonas aeruginosa PAO1; assay type: functional
Escherichia coli [3] = assay: microbe, parasite or virus in culture; conditions: ATCC 25922
Pseudomonas aeruginosa [4] = assay: Antibacterial activity against mexABCDXY-deficient Pseudomonas aeruginosa PAO1; assay type: functional
Escherichia coli [5] = assay: microbe, parasite or virus in culture; conditions: ATCC 25922; remark: listed apart in the source
Pseudomonas aeruginosa [6] = assay: Ratio of MIC for Pseudomonas aeruginosa PAO1 to MIC for mexABCDXY-deficient Pseudomonas aeruginosa PAO1; assay type: functional
Procedure, shortened: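 MICs in μg/mL were determined for P. aeruginosa PAO1 and its isogenic efflux-pump knockout strain. Analogues were tested up to their highest soluble concentrations. The value is the parent-strain MIC divided by the knockout-strain MIC.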

CN(CC(=O)O)N(C)C(=O)C[C@H](N)C[C@@H](O)CN
IC50 (Escherichia coli [1]): > 100 µM
MIC (Acinetobacter baumannii): > 256 µg/mL
MIC (Klebsiella pneumoniae): > 256 µg/mL
MIC (Pseudomonas aeruginosa [2]): > 256 µg/mL
MIC (Escherichia coli [3]): > 256 µg/mL

CN(CC(=O)O)NC(=O)C[C@H](N)[C@H](O)[C@@H](O)CN
IC50 (Escherichia coli [1]): 43 µM
MIC (Acinetobacter baumannii): > 256 µg/mL
MIC (Klebsiella pneumoniae): > 256 µg/mL
MIC (Pseudomonas aeruginosa [2]): > 256 µg/mL
MIC (Escherichia coli [3]): > 256 µg/mL

CN(CC(=O)O)NC(=O)C[C@H](N)C[C@@H](O)CNCC1CNC1
IC50 (Escherichia coli [1]): 3.9 µM
MIC (Acinetobacter baumannii): 128 µg/mL (≈ 403 µM)
MIC (Klebsiella pneumoniae): 64 µg/mL (≈ 202 µM)
MIC (Pseudomonas aeruginosa [2]): 256 µg/mL (≈ 807 µM)
MIC (Pseudomonas aeruginosa [4]): 128 µg/mL (≈ 403 µM)
MIC (Escherichia coli [3]): 256 µg/mL (≈ 807 µM)
MIC (Escherichia coli [5]): 128 µg/mL (≈ 403 µM)

CN(C)[C@@H]1C(O)=C(C(N)=O)C(=O)[C@@]2(O)C(O)=C3C(=O)c4c(O)cccc4[C@@](C)(O)[C@H]3C[C@@H]12 [TETRACYCLINE]
IC50 (Escherichia coli [1]): 1.4 µM
MIC (Acinetobacter baumannii): > 64 µg/mL
MIC (Klebsiella pneumoniae): 16 µg/mL (≈ 36 µM)
MIC (Pseudomonas aeruginosa [2]): 32 µg/mL (≈ 72 µM)
MIC (Pseudomonas aeruginosa [4]): 0.25 µg/mL (≈ 0.563 µM)
Ratio (Pseudomonas aeruginosa [6]): 128
MIC (Escherichia coli [3]): 1 µg/mL (≈ 2.25 µM)
MIC (Escherichia coli [5]): 0.5 µg/mL (≈ 1.13 µM)

CN(CC(=O)O)NC(=O)C[C@H](N)C[C@@H](O)CNC[C@H](O)CN
IC50 (Escherichia coli [1]): 0.73 µM
MIC (Acinetobacter baumannii): 32 µg/mL (≈ 99.6 µM)
MIC (Klebsiella pneumoniae): 64 µg/mL (≈ 199 µM)
MIC (Pseudomonas aeruginosa [2]): 128 µg/mL (≈ 398 µM)
MIC (Pseudomonas aeruginosa [4]): 64 µg/mL (≈ 199 µM)
MIC (Escherichia coli [3]): 64 µg/mL (≈ 199 µM)
MIC (Escherichia coli [5]): 32 µg/mL (≈ 99.6 µM)

CN(CC(=O)O)NC(=O)C[C@H](N)[C@@H](O)[C@@H](O)CN
IC50 (Escherichia coli [1]): 3.2 µM
MIC (Acinetobacter baumannii): 64 µg/mL (≈ 242 µM)
MIC (Klebsiella pneumoniae): > 64 µg/mL
MIC (Pseudomonas aeruginosa [2]): > 64 µg/mL
MIC (Escherichia coli [3]): > 64 µg/mL

CCN(CC(=O)O)NC(=O)C[C@H](N)C[C@@H](O)CN
IC50 (Escherichia coli [1]): 7.4 µM
MIC (Acinetobacter baumannii): 256 µg/mL (≈ 976 µM)
MIC (Klebsiella pneumoniae): 128 µg/mL (≈ 488 µM)
MIC (Pseudomonas aeruginosa [2]): 128 µg/mL (≈ 488 µM)
MIC (Escherichia coli [3]): 256 µg/mL (≈ 976 µM)

CC(=O)NCCCNC[C@H](O)C[C@@H](N)CC(=O)NN(C)CC(=O)O
IC50 (Escherichia coli [1]): 19 µM
MIC (Acinetobacter baumannii): > 512 µg/mL
MIC (Klebsiella pneumoniae): > 512 µg/mL
MIC (Pseudomonas aeruginosa [2]): > 512 µg/mL
MIC (Pseudomonas aeruginosa [4]): > 512 µg/mL
MIC (Escherichia coli [3]): > 512 µg/mL
MIC (Escherichia coli [5]): > 512 µg/mL

CN(C)CCCNC[C@H](O)C[C@@H](N)CC(=O)NN(C)CC(=O)O
IC50 (Escherichia coli [1]): 15 µM
MIC (Acinetobacter baumannii): 256 µg/mL (≈ 768 µM)
MIC (Klebsiella pneumoniae): 256 µg/mL (≈ 768 µM)
MIC (Pseudomonas aeruginosa [2]): > 256 µg/mL
MIC (Pseudomonas aeruginosa [4]): > 256 µg/mL
MIC (Escherichia coli [3]): > 256 µg/mL
MIC (Escherichia coli [5]): > 256 µg/mL

CC(C(=O)NN(C)CC(=O)O)[C@H](N)C[C@@H](O)CN (stereo partly drawn)
IC50 (Escherichia coli [1]): 12 µM
MIC (Acinetobacter baumannii): 128 µg/mL (≈ 488 µM)
MIC (Klebsiella pneumoniae): ≥ 256 µg/mL
MIC (Pseudomonas aeruginosa [2]): ≥ 256 µg/mL
MIC (Escherichia coli [3]): 128 µg/mL (≈ 488 µM)

CN(CC(=O)O)NC(=O)C[C@H](N)C[C@@H](O)CNCCCCN
IC50 (Escherichia coli [1]): 0.74 µM
MIC (Acinetobacter baumannii): 16 µg/mL (≈ 50.1 µM)
MIC (Klebsiella pneumoniae): 16 µg/mL (≈ 50.1 µM)
MIC (Pseudomonas aeruginosa [2]): 128 µg/mL (≈ 401 µM)
MIC (Pseudomonas aeruginosa [4]): 64 µg/mL (≈ 200 µM)
MIC (Escherichia coli [3]): 32 µg/mL (≈ 100 µM)
MIC (Escherichia coli [5]): 32 µg/mL (≈ 100 µM)

CN(CC(=O)O)NC(=O)C[C@H](N)C[C@@H](O)CNC[C@@H](O)CN
IC50 (Escherichia coli [1]): 2.5 µM
MIC (Acinetobacter baumannii): 128 µg/mL (≈ 398 µM)
MIC (Klebsiella pneumoniae): 64 µg/mL (≈ 199 µM)
MIC (Pseudomonas aeruginosa [2]): 256 µg/mL (≈ 797 µM)
MIC (Pseudomonas aeruginosa [4]): 128 µg/mL (≈ 398 µM)
MIC (Escherichia coli [3]): 256 µg/mL (≈ 797 µM)
MIC (Escherichia coli [5]): 64 µg/mL (≈ 199 µM)

CN(CC(=O)O)NC(=O)C[C@H](N)C[C@@H](O)CNCCN
IC50 (Escherichia coli [1]): 2.1 µM
MIC (Acinetobacter baumannii): 64 µg/mL (≈ 220 µM)
MIC (Klebsiella pneumoniae): 32 µg/mL (≈ 110 µM)
MIC (Pseudomonas aeruginosa [2]): 128 µg/mL (≈ 439 µM)
MIC (Pseudomonas aeruginosa [4]): 64 µg/mL (≈ 220 µM)
MIC (Escherichia coli [3]): 64 µg/mL (≈ 220 µM)
MIC (Escherichia coli [5]): 64 µg/mL (≈ 220 µM)

CN(CC(=O)O)NC(=O)C[C@H](N)C[C@@H](O)CNCC(F)CN (stereo partly drawn)
IC50 (Escherichia coli [1]): 3.6 µM
MIC (Acinetobacter baumannii): 256 µg/mL (≈ 792 µM)
MIC (Klebsiella pneumoniae): 128 µg/mL (≈ 396 µM)
MIC (Pseudomonas aeruginosa [2]): 256 µg/mL (≈ 792 µM)
MIC (Pseudomonas aeruginosa [4]): 128 µg/mL (≈ 396 µM)
MIC (Escherichia coli [3]): 256 µg/mL (≈ 792 µM)
MIC (Escherichia coli [5]): 128 µg/mL (≈ 396 µM)

CN(CC(=O)O)NC(=O)C[C@H](N)C[C@@H](O)CNC(CCN)c1ccccc1 (stereo partly drawn)
IC50 (Escherichia coli [1]): 2.3 µM
MIC (Acinetobacter baumannii): > 256 µg/mL
MIC (Klebsiella pneumoniae): 64 µg/mL (≈ 168 µM)
MIC (Pseudomonas aeruginosa [2]): > 256 µg/mL
MIC (Pseudomonas aeruginosa [4]): 32 µg/mL (≈ 83.9 µM)
MIC (Escherichia coli [3]): 256 µg/mL (≈ 671 µM)
MIC (Escherichia coli [5]): 128 µg/mL (≈ 336 µM)

CC(N)CCNC[C@H](O)C[C@@H](N)CC(=O)NN(C)CC(=O)O (stereo partly drawn)
IC50 (Escherichia coli [1]): 3.4 µM
MIC (Acinetobacter baumannii): 64 µg/mL (≈ 200 µM)
MIC (Klebsiella pneumoniae): 64 µg/mL (≈ 200 µM)
MIC (Pseudomonas aeruginosa [2]): 128 µg/mL (≈ 401 µM)
MIC (Pseudomonas aeruginosa [4]): 64 µg/mL (≈ 200 µM)
MIC (Escherichia coli [3]): 64 µg/mL (≈ 200 µM)
MIC (Escherichia coli [5]): 64 µg/mL (≈ 200 µM)

CN(CC(=O)O)NC(=O)C[C@H](N)C[C@@H](O)CNCCO
IC50 (Escherichia coli [1]): 0.63 µM
MIC (Acinetobacter baumannii): 64 µg/mL (≈ 219 µM)
MIC (Klebsiella pneumoniae): 64 µg/mL (≈ 219 µM)
MIC (Pseudomonas aeruginosa [2]): 512 µg/mL (≈ 1750 µM)
MIC (Pseudomonas aeruginosa [4]): 128 µg/mL (≈ 438 µM)
MIC (Escherichia coli [3]): 64 µg/mL (≈ 219 µM)
MIC (Escherichia coli [5]): 128 µg/mL (≈ 438 µM)

CN(CC(=O)O)NC(=O)C[C@H](N)C[C@@H](O)CNCCCNC(=N)N
IC50 (Escherichia coli [1]): 1.7 µM
MIC (Acinetobacter baumannii): 64 µg/mL (≈ 184 µM)
MIC (Klebsiella pneumoniae): 128 µg/mL (≈ 368 µM)
MIC (Pseudomonas aeruginosa [2]): 512 µg/mL (≈ 1470 µM)
MIC (Pseudomonas aeruginosa [4]): 256 µg/mL (≈ 737 µM)
MIC (Escherichia coli [3]): 512 µg/mL (≈ 1470 µM)
MIC (Escherichia coli [5]): 256 µg/mL (≈ 737 µM)

CC(CCN)NC[C@H](O)C[C@@H](N)CC(=O)NN(C)CC(=O)O (stereo partly drawn)
IC50 (Escherichia coli [1]): 0.44 µM
MIC (Acinetobacter baumannii): 8 µg/mL (≈ 25 µM)
MIC (Klebsiella pneumoniae): 8 µg/mL (≈ 25 µM)
MIC (Pseudomonas aeruginosa [2]): 32 µg/mL (≈ 100 µM)
MIC (Pseudomonas aeruginosa [4]): 32 µg/mL (≈ 100 µM)
MIC (Escherichia coli [3]): 16 µg/mL (≈ 50.1 µM)
MIC (Escherichia coli [5]): 16 µg/mL (≈ 50.1 µM)

CN(CC(=O)O)NC(=O)C[C@@H](N)C[C@H](O)CN
IC50 (Escherichia coli [1]): 12 µM
MIC (Acinetobacter baumannii): 128 µg/mL (≈ 516 µM)
MIC (Klebsiella pneumoniae): 256 µg/mL (≈ 1030 µM)
MIC (Pseudomonas aeruginosa [2]): 256 µg/mL (≈ 1030 µM)
MIC (Escherichia coli [3]): 512 µg/mL (≈ 2060 µM)

CN(CC(=O)O)NC(=O)C[C@H](N)C[C@@H](O)CNCCCN
IC50 (Escherichia coli [1]): 0.34 µM
MIC (Acinetobacter baumannii): 4 µg/mL (≈ 13.1 µM)
MIC (Klebsiella pneumoniae): 4 µg/mL (≈ 13.1 µM)
MIC (Pseudomonas aeruginosa [2]): 16 µg/mL (≈ 52.4 µM)
MIC (Pseudomonas aeruginosa [4]): 8 µg/mL (≈ 26.2 µM)
MIC (Escherichia coli [3]): 8 µg/mL (≈ 26.2 µM)
MIC (Escherichia coli [5]): 16 µg/mL (≈ 52.4 µM)

CN(CC(=O)O)NC(=O)C[C@H](N)C[C@@H](O)CNCCF
IC50 (Escherichia coli [1]): 2.3 µM
MIC (Acinetobacter baumannii): 128 µg/mL (≈ 435 µM)
MIC (Klebsiella pneumoniae): 64 µg/mL (≈ 217 µM)
MIC (Pseudomonas aeruginosa [2]): > 256 µg/mL
MIC (Pseudomonas aeruginosa [4]): 256 µg/mL (≈ 870 µM)
MIC (Escherichia coli [3]): 64 µg/mL (≈ 217 µM)
MIC (Escherichia coli [5]): 128 µg/mL (≈ 435 µM)
